Here are results for 17 compounds from ChEMBL document CHEMBL4382284, “Acrylamide Functional Group Incorporation Improves Drug-like Properties: An Example with EGFR Inhibitors” (ACS Med Chem Lett, 2019).

Converted amounts (≈) assume the structure as drawn.

One series deals with A549. Briefly: Cytotoxicity against human A549 cells after 72 hrs by MTT assay. In kind it is functional, cell-based. As to conditions: A549, 72 h.
For series [1], the target named is Epidermal growth factor receptor (Homo sapiens, UniProt P00533). Briefly: Inhibition of human EGFR using poly[Glu:Tyr] (4:1) as substrate measured after 20 mins in presence of [gamma33P]ATP by filter-binding assay.
Series [2] is described as follows: Thermodynamic solubility of the compound in pH 7.4 phosphate buffered saline measured after 24 hrs by UV-HPLC analysis. In kind it is physicochemical. The note with it: read-out: Therm_solubility.
A short description of series [3]: Thermodynamic solubility of the compound in 1-octanol solution measured after 24 hrs by UV-HPLC analysis. The format is physicochemical. The note with it: read-out: Therm_solubility.
Series [4] can be described thus: 1-Octanol-buffer partition coefficient, log D of compound at pH 7.4 after 24 hrs by shake-flask method. The note with it: for logD at 24 h: 1-octanol/buffer, pH 7.4. In kind it is physicochemical. In outline: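 Shake-flask partition between 1-octanol and pH 7.4 aqueous solution, mixed at 1/2 (v/v) octanol/aqueous; log D taken at pH 7.4.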
Series [5] is described as follows: GSH reactivity in pH 7.4 phosphate buffer assessed as half life measured every 15 mins by HPLC analysis. The format is physicochemical. As to conditions: phosphate buffer with GSH. The procedure, abridged: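 Half-life measured on incubation with glutathione at pH 7.4 and 37 °C, compound to glutathione 1/10.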
The subject of the next series is Vero. Briefly: Cytotoxicity against African green monkey Vero cells assessed as reduction in cell viability after 72 hrs by MTT assay. The format is ADME, cell-based. As to conditions: Chlorocebus sabaeus.
Series [6] can be described thus: Cytotoxicity against human FHS cells assessed as reduction in cell viability after 72 hrs by MTT assay. In general terms: Tetrazolium dyes change colour on reduction, which living cells bring about.
Series [7] deals with Voltage-gated inwardly rectifying potassium channel KCNH2 (Homo sapiens, UniProt Q12809). Briefly: Inhibition of human ERG.
Chain of Voltage-gated inwardly rectifying potassium channel KCNH2 (Q12809 whole entry): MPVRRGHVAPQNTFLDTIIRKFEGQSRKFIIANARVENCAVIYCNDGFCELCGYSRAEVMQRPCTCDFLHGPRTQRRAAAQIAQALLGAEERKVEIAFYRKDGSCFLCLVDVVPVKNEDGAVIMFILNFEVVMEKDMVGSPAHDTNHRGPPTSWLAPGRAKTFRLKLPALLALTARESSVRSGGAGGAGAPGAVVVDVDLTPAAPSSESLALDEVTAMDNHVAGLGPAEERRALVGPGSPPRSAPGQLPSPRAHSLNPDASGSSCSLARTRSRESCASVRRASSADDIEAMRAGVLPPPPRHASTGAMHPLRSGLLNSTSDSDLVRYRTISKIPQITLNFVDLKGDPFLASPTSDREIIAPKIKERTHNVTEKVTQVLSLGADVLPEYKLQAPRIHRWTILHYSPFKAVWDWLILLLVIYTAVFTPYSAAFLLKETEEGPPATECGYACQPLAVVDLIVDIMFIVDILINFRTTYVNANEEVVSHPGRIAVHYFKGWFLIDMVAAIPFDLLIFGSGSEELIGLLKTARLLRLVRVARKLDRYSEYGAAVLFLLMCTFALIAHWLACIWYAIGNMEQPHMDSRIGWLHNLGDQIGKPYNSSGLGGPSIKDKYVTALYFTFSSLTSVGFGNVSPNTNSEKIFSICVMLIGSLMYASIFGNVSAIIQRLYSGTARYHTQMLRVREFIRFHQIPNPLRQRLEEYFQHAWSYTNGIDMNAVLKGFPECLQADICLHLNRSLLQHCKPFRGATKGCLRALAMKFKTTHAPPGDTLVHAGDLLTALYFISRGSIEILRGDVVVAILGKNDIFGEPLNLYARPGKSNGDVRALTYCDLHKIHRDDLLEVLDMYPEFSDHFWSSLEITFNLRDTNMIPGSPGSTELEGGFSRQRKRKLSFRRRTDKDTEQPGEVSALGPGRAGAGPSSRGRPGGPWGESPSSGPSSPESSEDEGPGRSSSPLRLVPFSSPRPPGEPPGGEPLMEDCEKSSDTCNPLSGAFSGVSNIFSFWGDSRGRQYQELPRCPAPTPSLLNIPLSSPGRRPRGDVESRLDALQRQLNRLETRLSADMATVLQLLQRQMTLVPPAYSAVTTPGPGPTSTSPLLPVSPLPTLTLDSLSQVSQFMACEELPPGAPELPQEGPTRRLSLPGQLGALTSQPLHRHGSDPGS

Chain of Epidermal growth factor receptor (P00533 whole entry): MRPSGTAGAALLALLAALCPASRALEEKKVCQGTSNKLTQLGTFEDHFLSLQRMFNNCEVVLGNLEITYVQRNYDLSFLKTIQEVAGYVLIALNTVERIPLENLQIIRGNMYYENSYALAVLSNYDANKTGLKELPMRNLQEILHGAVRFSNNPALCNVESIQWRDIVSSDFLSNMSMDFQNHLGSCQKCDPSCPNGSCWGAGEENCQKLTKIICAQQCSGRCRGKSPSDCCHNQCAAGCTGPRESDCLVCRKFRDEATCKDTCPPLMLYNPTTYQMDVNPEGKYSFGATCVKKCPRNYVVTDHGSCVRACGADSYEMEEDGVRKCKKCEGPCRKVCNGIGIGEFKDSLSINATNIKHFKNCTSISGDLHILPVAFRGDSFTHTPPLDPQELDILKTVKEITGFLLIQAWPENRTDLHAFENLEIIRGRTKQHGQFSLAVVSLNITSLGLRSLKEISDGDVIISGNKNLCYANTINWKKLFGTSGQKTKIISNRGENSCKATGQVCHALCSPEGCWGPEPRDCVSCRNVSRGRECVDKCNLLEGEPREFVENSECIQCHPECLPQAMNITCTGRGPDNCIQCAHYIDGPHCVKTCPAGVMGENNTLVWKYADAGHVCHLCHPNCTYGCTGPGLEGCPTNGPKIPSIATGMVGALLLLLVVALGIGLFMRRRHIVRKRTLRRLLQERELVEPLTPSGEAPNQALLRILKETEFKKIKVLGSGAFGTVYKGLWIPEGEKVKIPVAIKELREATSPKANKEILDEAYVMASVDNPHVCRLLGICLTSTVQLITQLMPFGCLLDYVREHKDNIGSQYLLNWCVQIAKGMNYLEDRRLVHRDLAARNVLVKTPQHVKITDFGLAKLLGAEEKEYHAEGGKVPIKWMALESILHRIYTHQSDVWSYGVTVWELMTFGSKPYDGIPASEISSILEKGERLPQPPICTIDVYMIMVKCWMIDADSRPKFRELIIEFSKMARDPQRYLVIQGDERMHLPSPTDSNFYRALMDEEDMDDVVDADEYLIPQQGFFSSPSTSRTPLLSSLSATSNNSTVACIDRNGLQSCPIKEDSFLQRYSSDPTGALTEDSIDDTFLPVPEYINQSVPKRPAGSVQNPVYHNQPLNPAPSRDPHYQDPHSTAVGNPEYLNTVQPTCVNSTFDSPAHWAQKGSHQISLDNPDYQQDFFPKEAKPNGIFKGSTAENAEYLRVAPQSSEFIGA

For `COc1cc2ncnc(Nc3cccc(Cl)c3F)c2cc1OCCCN1CCOCC1`, the IC50 (as a rule, the concentration that inhibits the measured activity by half) in the series with A549 turned out to be 7510 nM.
For `C=CC(=O)N(c1cc(F)c(F)cc1F)c1ncnc2cc(OC)c(OCCCN3CCOCC3)cc12`, the concentration for half-maximal inhibition (IC50) in series [1] worked out at 500 nM.
`C=CC(=O)N(c1cccc(Cl)c1F)c1ncnc2cc(OC)c(OCCCN3CCOCC3)cc12`: the IC50 in series [1] was 52.6 nM; with A549 it was 450 nM. Also, the solubility thermodynamic at 24 h in series [2] came out at 1200 µM (≈ 601 µg/mL); in [3], 5600 µM (≈ 2810 µg/mL). Moreover, the logD (in general, the decadic logarithm of the distribution of all forms, ionised or not, between an organic phase and buffer at a given pH) at 24 h in series [4] was determined as 2.64. Besides, in series [5], the half-life (in general, how long it takes for the measured level to halve) stood at 49 min.
Consider `C=CC(=O)N(c1cccc(C(F)(F)F)c1)c1ncnc2cc(OC)c(OCCCN3CCOCC3)cc12`, for which the half-maximal inhibitory concentration (IC50) in [1] was 844 nM.
In the case of `COc1cc2ncnc(Nc3ccc(Cl)c(Cl)c3)c2cc1OCCCN1CCOCC1`, the IC50 in [1] came to 1 nM; in the series with A549, 24700 nM. The solubility thermodynamic at 24 h in series [3] is 4570 µM (≈ 2120 µg/mL).
In the case of `C=CC(=O)N(c1ccc(F)c(C)c1)c1ncnc2cc(OC)c(OCCCN3CCOCC3)cc12`, the IC50 in series [1] was determined as 499 nM.
Regarding `C=CC(=O)N(c1ccc(F)c(Cl)c1)c1ncnc2cc(OC)c(OCCCN3CCOCC3)cc12`, the IC50 in series [1] was 65.2 nM; in the series with A549, 150 nM; in the series with Vero, more than 10000 nM; in [6] it was more than 10000 nM; in series [7], more than 10000 nM. Besides, the solubility thermodynamic at 24 h in series [2] is 1650 µM (≈ 827 µg/mL); in series [3] it was 4540 to 4940 µM (≈ 2270 to 2470 µg/mL). Moreover, the logD at 24 h in series [4] came out at 2.01. Moreover, in [5], the half-life was found to be 85.1 min. Further, the “inhibition (INH)” value in series [7] (human) is recorded as 20%.
On to `C=CC(=O)N(c1cccc(Cl)c1F)c1ncnc2cc(OC)c(OC(=O)N3CCN(C)C[C@H]3C)cc12`, for which, in the series with A549, half-maximal inhibition (IC50) was put at 6100 nM. Besides, the solubility thermodynamic at 24 h was determined as 30 µM (≈ 15.4 µg/mL) in series [2] and 5020 µM (≈ 2580 µg/mL) in series [3]. For the same compound, the pH-dependent lipophilicity (logD) at 24 h in [4] worked out at 2.46. In addition, the half-life in [5] stood at 27.5 min.
Turning to `C=CC(=O)N(c1ccc(Cl)c(Cl)c1)c1ncnc2cc(OC)c(OCCCN3CCOCC3)cc12`, the IC50 in [1] stood at 31.7 nM; in the series with A549 it was 5720 nM. The solubility thermodynamic at 24 h in series [2] is 630 µM (≈ 326 µg/mL); in series [3] it was 4470 µM (≈ 2310 µg/mL). The logD at 24 h in series [4] amounted to 3.57. The half-life in series [5] is 17 min.
Turning to `C=CC(=O)N(c1ccc(Cl)cc1F)c1ncnc2cc(OC)c(OCCCN3CCOCC3)cc12`, the IC50 in series [1] is 234 nM.
On the same count and under the same terms, under `C=CC(=O)N(c1cc(Cl)ccc1F)c1ncnc2cc(OC)c(OCCCN3CCOCC3)cc12` stands 133 nM; under `C=CC(=O)N(c1ccc(F)c(F)c1)c1ncnc2cc(OC)c(OCCCN3CCOCC3)cc12`, 368 nM.
Still for that read-out and setting: under `C=CC(=O)N(c1ccc(F)c(C(F)(F)F)c1)c1ncnc2cc(OC)c(OCCCN3CCOCC3)cc12` stands more than 1000 nM; under `C=CC(=O)N(c1ccc(F)cc1F)c1ncnc2cc(OC)c(OCCCN3CCOCC3)cc12`, 302 nM; under `C=CC(=O)N(c1ccc(OC)cc1F)c1ncnc2cc(OC)c(OCCCN3CCOCC3)cc12`, more than 1000 nM.
Consider `COc1cc2ncnc(Nc3cccc(Cl)c3F)c2cc1OC(=O)N1CCN(C)C[C@H]1C` [AZD-3759], for which, in the series with A549, the IC50 amounted to 28700 nM. The solubility thermodynamic at 24 h in series [2] was found to be 20 µM (≈ 9.2 µg/mL); in [3] it was 4540 µM (≈ 2090 µg/mL). This compound yielded a log distribution coefficient (logD) at 24 h in [4] of 2.84.
`COc1cc2ncnc(Nc3ccc(F)c(Cl)c3)c2cc1OCCCN1CCOCC1` [GEFITINIB]: the solubility thermodynamic at 24 h in series [2] is less than 10 µM; in series [3], 1400 µM (≈ 626 µg/mL). Besides, the log distribution coefficient (logD) in series [4] (octanol/water, pH 7.4, 24 h) worked out at 2.41.
